From ChEMBL document CHEMBL1152848, “Penetratin and derivatives acting as antifungal agents” (2009)
Peptide text beside a SMILES is read from it.

Legend:
Assay type in all cases: functional
Cryptococcus neoformans [1] = experiment: Antifungal activity against Cryptococcus neoformans ATCC 32264 assessed as growth inhibition at 25 uM after 48 hrs; conditions: ATCC 32264, 48 h
In short: (§1)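 Percent growth inhibition by broth microdilution in RPMI-1640. Peptides were dissolved in DMSO (≤2%) and diluted to final 200–12.5 µM. Inoculum 1-5 × 10^3 CFU/ml, cells maintained on Sabouraud agar. Growth control (medium, inoculum, same DMSO, no compound) and sterility control per strain. Plates held 48 h at 35 °C, moist and dark, then read by microplate reader. Amphotericin B positive control. Duplicate tests.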

Candida albicans [2] = experiment: Antifungal activity against Candida albicans ATCC 10231 assessed as growth inhibition at 100 uM after 24 hrs; conditions: ATCC 10231, 24 h
In short: (§2)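 Percent growth inhibition in 96-well microdilution, RPMI-1640. Peptide stocks in DMSO (≤2%), diluted to final 200–12.5 µM. Inoculum adjusted to 1-5 × 10^3 CFU/ml, grown beforehand on Sabouraud–chloramphenicol agar 48 h at 30 °C. Compound-free growth control with matching DMSO, plus sterility control. Incubated 24 h at 35 °C in a moist dark chamber, then read by microplate reader. Amphotericin B as 100% inhibition reference. Duplicates.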

Candida albicans [3] = experiment: Antifungal activity against Candida albicans ATCC 10231 assessed as growth inhibition at 50 uM after 24 hrs; conditions: ATCC 10231, 24 h; in short: as §2
Cryptococcus neoformans [4] = experiment: Antifungal activity against Cryptococcus neoformans ATCC 32264 assessed as growth inhibition at 100 uM after 48 hrs; conditions: ATCC 32264, 48 h; in short: as §1
Cryptococcus neoformans [5] = experiment: Antifungal activity against Cryptococcus neoformans ATCC 32264 assessed as growth inhibition at 50 uM after 48 hrs; conditions: ATCC 32264, 48 h; in short: as §1
Candida albicans [6] = experiment: Antifungal activity against Candida albicans ATCC 10231 assessed as growth inhibition at 200 uM after 24 hrs; conditions: ATCC 10231, 24 h; in short: as §2
Candida albicans [7] = experiment: Antifungal activity against Candida albicans ATCC 10231 assessed as growth inhibition at 25 uM after 24 hrs; conditions: ATCC 10231, 24 h; in short: as §2
Cryptococcus neoformans [8] = experiment: Antifungal activity against Cryptococcus neoformans ATCC 32264 assessed as growth inhibition at 12.5 uM after 48 hrs; conditions: ATCC 32264, 48 h; in short: as §1
Candida albicans [9] = experiment: Antifungal activity against Candida albicans ATCC 10231 assessed as growth inhibition at 12.5 uM after 24 hrs; conditions: ATCC 10231, 24 h; in short: as §2
Cryptococcus neoformans [10] = experiment: Antifungal activity against Cryptococcus neoformans ATCC 32264 assessed as growth inhibition at 200 uM after 48 hrs; conditions: ATCC 32264, 48 h; in short: as §1

Molecule	inhibition at 25 µM (Cryptococcus neoformans [1])	inhibition at 100 µM (Candida albicans [2])	inhibition at 50 µM (Candida albicans [3])	inhibition at 100 µM (Cryptococcus neoformans [4])	inhibition at 50 µM (Cryptococcus neoformans [5])	inhibition at 200 µM (Candida albicans [6])	inhibition at 25 µM (Candida albicans [7])	inhibition at 12.5 µM (Cryptococcus neoformans [8])	inhibition at 12.5 µM (Candida albicans [9])	inhibition at 200 µM (Cryptococcus neoformans [10])
NCCCC[C@H](NC(=O)[C@H](CCCCN)NC(=O)[C@H](Cc1c[nH]c2ccccc12)NC(=O)[C@@H](N)CCCCN)C(N)=O (H-KWKK-NH2)	0%	2%	0%	0%	0%	9%	0%	0%	0%	0%
N=C(N)NCCC[C@H](N)C(=O)N[C@@H](CCC(N)=O)C(=O)N[C@@H](CCCCN)C(=O)N[C@@H](CCCCN)C(N)=O (H-RQKK-NH2)	62%	0%	0%	100%	92%	6%	0%	32%	0%	100%
C[C@@H]1[C@H](O)[C@@H](C)/C=C/C=C/C=C/C=C/C=C/C=C/C=C/[C@H](O[C@@H]2O[C@H](C)[C@@H](O)[C@H](N)[C@@H]2O)C[C@@H]2O[C@](O)(C[C@@H](O)C[C@@H](O)[C@H](O)CC[C@@H](O)C[C@@H](O)CC(=O)O[C@H]1C)C[C@H](O)[C@H]2C(=O)O [AMPHOTERICIN B]	100%	100%	100%	100%	100%	100%	100%	100%	100%	100%
CC(=O)N1CCN(c2ccc(OCC3COC(Cn4ccnc4)(c4ccc(Cl)cc4Cl)O3)cc2)CC1 (stereo not given) [KETOCONAZOLE]	100%	100%	100%	100%	100%	100%	100%	100%	100%	100%
CC[C@H](C)[C@H](NC(=O)[C@H](CCCCN)NC(=O)[C@@H](NC(=O)[C@H](CCC(N)=O)NC(=O)[C@@H](N)CCCNC(=N)N)[C@@H](C)CC)C(=O)N[C@@H](Cc1c[nH]c2ccccc12)C(=O)N[C@@H](Cc1ccccc1)C(=O)N[C@@H](CCC(N)=O)C(=O)N[C@@H](CC(N)=O)C(=O)N[C@@H](CCCNC(=N)N)C(=O)N[C@@H](CCCNC(=N)N)C(=O)N[C@@H](CCSC)C(=O)N[C@@H](CCCCN)C(=O)N[C@@H](Cc1c[nH]c2ccccc12)C(=O)N[C@@H](CCCCN)C(=O)N[C@@H](CCCCN)C(N)=O [PENETRATIN]	100%	100%	95%	100%	100%	100%	91%	90%	4%	100%
H-RKFRRKFKK-NH2	9%	44%	33%	11%	13%	61%	23%	0%	0%	73%
H-RKRRKKK-NH2	10%	12%	0%	14%	19%	43%	0%	0%	0%	60%
H-RKRRKWKK-NH2	6%	13%	0%	33%	11%	29%	0%	0%	0%	100%
H-RKWRRKWKK-NH2	16%	76%	58%	68%	14%	100%	40%	0%	15%	99%
H-WKQKNIKWRFRQKMIR-NH2	28%	52%	0%	92%	36%	60%	0%	0%	0%	96%
